Results published in ChEMBL document CHEMBL1148599, “Antitumor benzothiazoles. 26.(1) 2-(3,4-dimethoxyphenyl)-5-fluorobenzothiazole (GW 610, NSC 721648), a simple fluorinated 2-arylbenzothiazole, shows potent and selective inhibitory activity against lung, colon, and breast cancer cell lines” (2006).
The source made the active and inactive calls. The rule behind the calls is not given here.

Assays:
MCF7 [1] = test: Antiproliferative activity against human breast cancer cell line MCF7; assay type: functional
In short: (§1)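 Cells kept in RPMI 1640 with 2 mM L-glutamine and 10% FCS at 37 °C, 5% CO2. Seeded 5 × 10³/well, left 24 h to adhere, then exposed 72 h to 0.1 nM–100 µM final (DMSO stocks diluted in medium, n = 8). MTT 400 µg/mL final added at dosing and at 72 h, 4 h at 37 °C. Formazan dissolved in DMSO:glycine pH 10.5, A550 read. GI50 from triplicate tests.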

MDA-MB-468 [2] = test: Antiproliferative activity against human breast cancer cell line MDA468; assay type: functional; in short: as §1
KM12 [3] = test: Antiproliferative activity against human colon cancer cell line KM12; assay type: functional; in short: as §1
HCC 2998 [4] = test: Antiproliferative activity against human colon cancer cell line HCC2998; assay type: functional; in short: as §1
MCF7 [5] = test: Ability to induce CYP1A1 protein expression in […] human breast cancer cell line MCF7; assay type: functional, cell-based
In short: (§2)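 Whole-cell lysates from untreated cultures and from cells exposed 24 h to 10 nM–10 µM compound. Protein-normalized samples heated 95 °C 5 min, run on 10% SDS-PAGE and electroblotted to PVDF. Probed with polyclonal anti-human CYP1A1/1A2 antiserum and an alkaline phosphatase secondary, developed with BCIP/NBT. Recombinant CYP1A1 served as positive control for the 52 kDa band.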

MDA-MB-468 [6] = test: Ability to induce CYP1A1 protein expression in […] human breast cancer cell line MDA468; assay type: functional, cell-based; in short: as §2
KM12 [7] = test: Ability to induce CYP1A1 protein expression in sensitive human colon cancer cell line KM12; assay type: functional, cell-based; in short: as §2
HCC 2998 [8] = test: Ability to induce CYP1A1 protein expression in sensitive human colon cancer cell line HCC2998; assay type: functional, cell-based; in short: as §2

| SMILES | GI50 (MCF7 [1]) [nM] | GI50 (MDA-MB-468 [2]) [nM] | GI50 (HCC 2998 [4]) [nM] | GI50 (KM12 [3]) [nM] | Activity (MCF7 [5]) | Activity (MDA-MB-468 [6]) | Activity (KM12 [7]) | Activity (HCC 2998 [8]) |
| --- | --- | --- | --- | --- | --- | --- | --- | --- |
| Cc1cc(-c2nc3ccccc3s2)ccc1N | – | < 0.1 | > 100000 | > 100000 | – | – | – | – |
| COc1cc(OC)cc(-c2nc3cc(F)ccc3s2)c1 | 1230 | 310 | 5210 | 7550 | – | – | – | – |
| COc1ccc(-c2nc3cc(F)ccc3s2)cc1Br | 850 | 420 | 3450 | 6700 | – | – | – | – |
| Cc1cc(-c2nc3cc(F)ccc3s2)ccc1N | – | < 0.1 | > 100000 | > 100000 | – | – | – | – |
| Oc1ccc(-c2nc3cc(F)ccc3s2)cc1O | 720 | 190 | 1640 | 13000 | – | – | – | – |
| COc1ccc(-c2nc3ccc(F)cc3s2)cc1OC | 62 | 5 | 6210 | 24100 | – | – | – | – |
| CCOc1cc(-c2nc3cc(F)ccc3s2)ccc1OC | 80 | 92 | 3320 | 5420 | – | – | – | – |
| CCOc1ccc(-c2nc3cc(F)ccc3s2)cc1OCC | – | 55 | – | 38500 | – | – | – | – |
| COCOc1ccc(-c2nc3cc(F)ccc3s2)cc1OC | 65 | 48 | 53500 | 19200 | – | – | – | – |
| Oc1ccc(-c2nc3ccccc3s2)cc1O | 2190 | 220 | 6990 | 15600 | – | – | – | – |
| COc1ccc(-c2nc3cc(F)ccc3s2)cc1O | 500 | 50 | 7600 | 18400 | – | – | – | – |
| COc1ccc(-c2nc3cc(Cl)ccc3s2)cc1OC | 27900 | 1000 | 4880 | 12400 | – | – | – | – |

Second part, led by results:

| GI50 (MCF7 [1]) [nM] | GI50 (MDA-MB-468 [2]) [nM] | GI50 (HCC 2998 [4]) [nM] | SMILES | GI50 (KM12 [3]) [nM] | Activity (MCF7 [5]) | Activity (MDA-MB-468 [6]) | Activity (KM12 [7]) | Activity (HCC 2998 [8]) |
| --- | --- | --- | --- | --- | --- | --- | --- | --- |
| 653 | 88 | 6490 | COc1cc(-c2nc3cc(F)ccc3s2)cc(O)c1OC | 47500 | – | – | – | – |
| 52700 | 530 | 42500 | COc1ccc(-c2nc3ccccc3s2)cc1OC | 74200 | Active | Active | – | – |
| 20700 | 570 | 22300 | Fc1ccc2sc(-c3ccc4c(c3)OCO4)nc2c1 | 25100 | Active | Active | – | – |
| 870 | 640 | 13700 | COc1ccc(-c2nc3cc(F)ccc3s2)cc1F | 20600 | – | – | – | – |
| 760 | 480 | 2500 | COc1ccc(-c2nc3cc(F)ccc3s2)cc1Cl | 7050 | – | – | – | – |
| 13600 | 770 | 20000 | COc1ccc(-c2nc3cc(Br)ccc3s2)cc1OC | 65200 | – | – | – | – |
| 820 | 360 | 940 | COc1ccc(-c2nc3cc(F)ccc3s2)cc1I | 6900 | – | – | – | – |
| 750 | 170 | 1040 | COc1cc(-c2nc3cc(F)ccc3s2)ccc1O | 47300 | – | – | – | – |
| 48 | 58 | 540 | COc1ccc(-c2nc3cc(F)ccc3s2)cc1C | 18600 | – | – | – | – |
| 5 | 5 | 1060 | COc1ccc(-c2nc3c(F)cccc3s2)cc1OC | 850 | – | – | – | – |
| 490 | 330 | 12400 | COc1ccc(-c2nc3cc(F)ccc3s2)cc1 | 24600 | – | – | – | – |
| 57800 | 800 | 68300 | c1ccc2sc(-c3ccc4c(c3)OCO4)nc2c1 | 98600 | – | – | – | – |
| – | < 0.1 | – | COc1ccc(-c2nc3cc(F)ccc3s2)cc1OC | 290 | Active | Active | inactive | inactive |
| 23 | 120 | 37 | COc1ccc(-c2nc3cc(F)ccc3s2)c(OC)c1OC | 14200 | – | – | – | – |
| 1.9 | 2.1 | 21100 | COc1cc(-c2nc3cc(F)ccc3s2)cc(OC)c1OC | 13000 | – | – | – | – |
